Results reported in PubChem BioAssay.
Values without a mark were called inactive. Inconclusive results are not listed. Active and inactive are the calls of the source.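 How the source made its calls, unless noted: active means cell viability at or below a set limit in both duplicate runs, the limit being the all-compound median minus 4 SD (cut at about 23% in these data, passing the limit was not always enough); inconclusive means no clear call, values can overlap the other calls; inactive means the rest.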

Tests used:
[1] = S. cerevisiae growth inhibition in permissive medium (OD615), pilot counter-assay for S. cerevisiae lifespan shortening project, permissive growth control (AID 705;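 active means growth inhibition above 25% in both replicates, a cutoff set 3 SD above the mean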); settings: OD615, 24 h, at 10 µM, hits give high values
Summary of the method: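 Test system: Saccharomyces cerevisiae strain carrying genetically modified DeaD replicative-lifespan system; buffer or medium: SC raffinose/galactose permissive medium; dosing: one dose 10 µM, DMSO 0.25% final; times: 24 h exposure, 30 °C; measured by: OD at 615 nm; read-out basis: growth inhibition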

[2] = S. cerevisiae growth inhibition in restrictive medium, OD615, pilot screen, restrictive growth control, yeast lifespan reduction project (AID 706;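 active means growth inhibition above a set limit, 3 SD over mean compound inhibition, in both replicates, cut at about 43% in these data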;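 further: modified DeaD lifespan yeast strain shifted to restrictive glucose medium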); settings: OD615, 48 h, at 10 µM, hits give high values
Summary of the method: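 material = engineered S. cerevisiae DeaD strain | buffer or medium = glucose-based CSMM-D restrictive medium | dosing = one concentration, 10 µM final, 0.25% DMSO | schedule = 4 h pre-growth plus 48 h compound exposure, 30 °C | detection = OD615 absorbance reading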

[3] = doxorubicin toxicity protection in MRP-1 cells – H69AR cells, CellTiter-Glo, duplicate, MRP-1 activator project, pilot screen (AID 807;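 active means viability increase at or above a cutoff of the median across tested compounds plus 3 SD, cut at about 8.5% in these data, passing the limit was not always enough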;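 further: compound pretreatment 18-22 h then 72 h combined with doxorubicin; 0% = doxorubicin alone and 100% = vehicle without doxorubicin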); settings: H69AR viability with doxorubicin, CellTiter-Glo luminescence; at 10 µM; hits give high values
[4] = viability of HCT116 without oncogenic beta-catenin – human colon tumor cells, pilot screen (AID 823); settings: HCT116 beta-catenin knockout viability, CellTiter-Glo, 60 h; at 10 µM; hits give low values;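 further: 0% = wells killed by 20 µM Hyamine and 100% = untreated DMSO cell wells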
[5] = viability of PTEN-null HCT116 cells – cell-based, HCT116 clonal line, CellTiter-Glo, pilot screen (AID 824;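 active means viability at or below 27.92% in each of two runs, the all-compound median minus 4 SD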;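 further: 0% = 20 µM Hyamine control and 100% = vehicle cell control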); settings: HCT116 PTEN-deleted viability, 60 h, at 10 µM, hits give low values
[6] = RAM pathway blockade in budding yeast – dse1pr::URA3 reporter, 5-FOA selection, pilot screen (AID 869;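 active means inhibition over a set limit, the all-compound mean plus 3 SD, in both replicate runs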;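 further: 0% = DMSO wells with no growth and 100% = 10 µM 1-NA-PP1 with full growth; RAM network block rescues cells from 5-FOA so hits raise OD615 growth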); settings: S. cerevisiae dse1pr::URA3 5-FOA growth, OD615, 2 d; at 10 µM; hits give high values; strain carries analog-sensitive mutant Cbk1 kinase

COc1ccc(OC)c(-c2cc(C(=O)N3CCN(c4ccccc4)CC3)no2)c1
growth inhibition [1]: -11.8%
growth inhibition [2]: 20.3%
viability increase [3]: -2.36%
viability [4]: 96.9%
viability [5]: 88.8%
inhibition [6]: 1.72%

COC(=O)C1=C(N)N(c2ccc(F)cc2)C2=C(C(=O)CCC2)C1c1ccc2c(c1)OCO2 (centres undefined)
growth inhibition [1]: -6.41%
growth inhibition [2]: -5.16%
viability increase [3]: -0.72%
viability [4]: 84.9%
viability [5]: 86%
inhibition [6]: 3.19%

C=CCNc1ncnc2c1cnn2-c1ccc(Cl)cc1
growth inhibition [1]: -2.23%
growth inhibition [2]: 1.64%
viability increase [3]: 2.88%
viability [4]: 106%
viability [5]: 106%
inhibition [6]: 4.6%

O=C(c1cnn2ccccc12)N1CCCc2ccccc21
growth inhibition [1]: -3.54%
growth inhibition [2]: -1.29%
viability increase [3]: -1.74%
viability [4]: 97.1%
viability [5]: 91.9%
inhibition [6]: 2.38%

Cc1cc(NC(=O)c2noc3c2CCc2ccccc2-3)n(-c2ccccc2)n1
growth inhibition [1]: -11.9%
growth inhibition [2]: -2.05%
viability increase [3]: -2.71%
viability [4]: 94.9%
viability [5]: 98.3%
inhibition [6]: 2.88%

CCOc1ccc(NC(=O)C2CSC(c3ccncc3)=N2)cc1 (centres undefined)
growth inhibition [1]: -3.44%
growth inhibition [2]: 29.4%
viability increase [3]: -0.05%
viability [4]: 98.3%
viability [5]: 103%
inhibition [6]: 0.675%

COc1ccc(-c2cc(CCCC(=O)NCc3ccccn3)no2)cc1
growth inhibition [1]: -5.78%
growth inhibition [2]: 8.54%
viability increase [3]: -1.34%
viability [4]: 98.8%
viability [5]: 97.8%
inhibition [6]: 1.08%

COc1ccccc1OCCSc1nnnn1-c1ccc(C)cc1
growth inhibition [1]: -13.8%
growth inhibition [2]: -6.1%
viability increase [3]: 0.71%
viability [4]: 79.5%
viability [5]: 78.7%
inhibition [6]: 2.32%

COC(=O)c1ccc(C)c(NC(=O)CN(c2cc(OC)ccc2OC)S(C)(=O)=O)c1
growth inhibition [1]: -8.06%
growth inhibition [2]: -3.94%
viability increase [3]: -3.03%
viability [4]: 75.5%
viability [5]: 68.6%
inhibition [6]: 0.035%

CCOc1ccc(CN2CCNC(=O)C2CC(=O)OC)cc1 (centres undefined)
growth inhibition [1]: 0.415%
growth inhibition [2]: -7.59%
viability increase [3]: -0.51%
viability [4]: 98.7%
viability [5]: 102%
inhibition [6]: 1.59%

COc1ccc(OC)c2c1sc(=NC(=O)c1ccco1)n2C
growth inhibition [1]: -3.52%
growth inhibition [2]: 4.96%
viability increase [3]: -5.98%
viability [4]: 71.2%
viability [5]: 67.7%
inhibition [6]: 2.21%

COc1ccc(C)cc1NC(=O)CSc1nnc(-c2ccccn2)n1Cc1ccco1
growth inhibition [1]: -2.92%
growth inhibition [2]: 7.74%
viability increase [3]: -2.4%
viability [4]: 95.7%
viability [5]: 88.2%
inhibition [6]: 1%

CCC(C)(C(=O)NC1CCCC1)N(C(=O)CNC(C)=O)c1ccc(C)cc1 (centres undefined)
growth inhibition [1]: -1.46%
growth inhibition [2]: -5.89%
viability increase [3]: -0.57%
viability [4]: 94.2%
viability [5]: 96.7%
inhibition [6]: 2.1%

Cc1ccc(CNC(=O)CS(=O)Cc2nc(-c3ccccc3C)oc2C)cc1 (centres undefined)
growth inhibition [1]: -3.71%
growth inhibition [2]: 1.06%
viability increase [3]: 0.04%
viability [4]: 90.3%
viability [5]: 98.4%
inhibition [6]: 1.06%

CN(C)c1ccc(CN(C)C2CCCCC2)cc1
growth inhibition [1]: 2.59%
growth inhibition [2]: -6.2%
viability increase [3]: -1.65%
viability [4]: 93.1%
viability [5]: 89.7%
inhibition [6]: 1.46%

CCOC(=O)C1=C(N)OC2=C(C(=O)CC(C)(C)C2)C1C1CCCCC1 (centres undefined)
growth inhibition [1]: -13.2%
growth inhibition [2]: -4.08%
viability increase [3]: -1.22%
viability [4]: 93.3%
viability [5]: 92.9%
inhibition [6]: 1.4%

CCn1c(C(C)NC(=O)c2cccc(C)c2)nc2ccccc21 (centres undefined)
growth inhibition [1]: -8.83%
growth inhibition [2]: 5.38%
viability increase [3]: -2.68%
viability [4]: 102%
viability [5]: 95.6%
inhibition [6]: 2.54%

COc1ccc(-c2nc(CS(=O)CC(=O)NCc3ccc4c(c3)OCO4)c(C)o2)cc1 (centres undefined)
growth inhibition [1]: 4.12%
growth inhibition [2]: 14.1%
viability increase [3]: -1.69%
viability [4]: 94.7%
viability [5]: 91.1%
inhibition [6]: 2.02%

CCN1CCN(CC(=O)Nc2ccc(Cl)c(Cl)c2)C(=O)C1=O
growth inhibition [1]: 3.48%
growth inhibition [2]: -8.29%
viability increase [3]: -0.65%
viability [4]: 102%
viability [5]: 97.7%
inhibition [6]: 0.63%

COc1ccc(NC(=O)c2nnn(Cc3ccc(SC)cc3)c2N)c(OC)c1
growth inhibition [1]: -1.88%
growth inhibition [2]: -10.7%
viability increase [3]: -0.11%
viability [4]: 100%
viability [5]: 93.1%
inhibition [6]: 4.42%

c1ccc(CNc2ncnc3nc[nH]c23)nc1
growth inhibition [1]: -12.5%
growth inhibition [2]: -1.55%
viability increase [3]: -1.52%
viability [4]: 102%
viability [5]: 96.3%
inhibition [6]: 1.71%

NC/C(=N\O)c1ccc(Cl)cc1Cl
growth inhibition [1]: -6.44%
growth inhibition [2]: -12.5%
viability increase [3]: 2.52%
viability [4]: 97.7%
viability [5]: 94.1%
inhibition [6]: 1.2%

CCOc1ccccc1NC1c2ccccc2C(=O)N1c1ccc(C)cn1 (centres undefined)
growth inhibition [1]: -14.3%
growth inhibition [2]: 3.06%
viability increase [3]: -1.37%
viability [4]: 88.2%
viability [5]: 88%
inhibition [6]: 0.395%

COc1ccccc1N1CCN(C(=O)c2cc3c(-c4ccc(Cl)cc4)nn(C)c3s2)CC1
growth inhibition [1]: -1.53%
growth inhibition [2]: 13.8%
viability increase [3]: -4.63%
viability [4]: 60.8%
viability [5]: 47.9%
inhibition [6]: 2.8%

COc1ccc(OC)c(NC(=O)C2COc3ccccc3O2)c1 (centres undefined)
growth inhibition [1]: -10.5%
growth inhibition [2]: -6.21%
viability increase [3]: -2.23%
viability [4]: 82.7%
viability [5]: 80.3%
inhibition [6]: 0.25%

COc1ccc(N2CCN(C(=O)CCS(=O)(=O)c3cccc4nsnc34)CC2)cc1
growth inhibition [1]: -9.09%
growth inhibition [2]: -6.57%
viability increase [3]: -2.63%
viability [4]: 95.7%
viability [5]: 96.9%
inhibition [6]: 0.895%

O=C(Cn1cc2c(n1)CCCC2)NCc1ccccn1
growth inhibition [1]: -2.39%
growth inhibition [2]: 2.25%
viability increase [3]: -0.85%
viability [4]: 104%
viability [5]: 106%
inhibition [6]: 0.72%

O=S1(=O)C=C(SCCN2CCCCC2)c2ccccc21
growth inhibition [1]: -4.08%
growth inhibition [2]: -20.4%
viability increase [3]: -7.06%
viability [4]: 61.6%
viability [5]: 66.9%
inhibition [6]: 1.29%

Brc1ccc(Oc2nnnn2-c2ccccc2)cc1
growth inhibition [1]: -5.57%
growth inhibition [2]: -3.68%
viability increase [3]: 0.29%
viability [4]: 95.3%
viability [5]: 88.9%
inhibition [6]: 1.51%

COc1ccc(OCCn2c(NC(=O)c3ccco3)nc3ccccc32)cc1
growth inhibition [1]: 2.63%
growth inhibition [2]: 9.83%
viability increase [3]: -6.84%
viability [4]: 56.9%
viability [5]: 57.9%
inhibition [6]: 3.36%

Cc1noc(/C=C/N(C)C)c1S(=O)(=O)N1CCCC(C(=O)NCc2cccs2)C1 (centres undefined)
growth inhibition [1]: 2%
growth inhibition [2]: -3.34%
viability increase [3]: 10.6% (active)
viability [4]: 93.2%
viability [5]: 88.5%
inhibition [6]: 0.21%

CCOC(=O)c1ccc(NC(=O)c2cc3ccccc3o2)cc1
growth inhibition [1]: -5.56%
growth inhibition [2]: -8.95%
viability increase [3]: 1.54%
viability [4]: 86.2%
viability [5]: 86.6%
inhibition [6]: 1%

CCc1ccccc1S(=O)(=O)Cc1ccc(C(=O)N2CCN(c3ccccc3OC)CC2)o1
growth inhibition [1]: -12.5%
growth inhibition [2]: -21.1%
viability increase [3]: -2.86%
viability [4]: 37%
viability [5]: 43.5%
inhibition [6]: 1.31%

Cc1ccc(-c2nc(CS(=O)CC(=O)NCc3ccc(Cl)cc3)c(C)o2)cc1 (centres undefined)
growth inhibition [1]: 1.44%
growth inhibition [2]: -4.35%
viability increase [3]: -2.83%
viability [4]: 73.5%
viability [5]: 80.2%
inhibition [6]: 3.42%

Clc1ccccc1-c1nnc2sc(-c3ccncc3)nn12
growth inhibition [1]: -1.33%
growth inhibition [2]: 19.3%
viability increase [3]: -3.61%
viability [4]: 106%
viability [5]: 90.8%
inhibition [6]: 0.635%

N#CCCn1cc(C(CC(=O)c2ccc(Br)cc2)C(=O)O)c2ccccc21 (centres undefined)
growth inhibition [1]: 3.64%
growth inhibition [2]: 4.21%
viability increase [3]: -3.05%
viability [4]: 91.7%
viability [5]: 96.4%
inhibition [6]: 1.56%

Oc1ccccc1C(=S)N1CCCCC1
growth inhibition [1]: 8.11%
growth inhibition [2]: 23.6%
viability increase [3]: -2.83%
viability [4]: 94.7%
viability [5]: 89.8%
inhibition [6]: 2.25%

Cc1c(C(=O)O)nn(-c2ccccc2)c(=O)c1C#N
growth inhibition [1]: -15.2%
growth inhibition [2]: 5.62%
viability increase [3]: 0.49%
viability [4]: 98.4%
viability [5]: 102%
inhibition [6]: 1.46%

Brc1ccccc1-c1nnc(CSc2nnc3sc4ccccc4n23)o1
growth inhibition [1]: 16.1%
growth inhibition [2]: 64.8% (active)
viability increase [3]: -3.18%
viability [4]: 96.1%
viability [5]: 91.7%
inhibition [6]: 2.15%
